PvdQ inh = P. aeruginosa PvdQ acylase inhibition; 340,000 compounds, 0.063% hits; AID 488965; purified PvdQ acylase, fluorescence plate reader; inhibition, % at 10 µM; in the data active = inhibition above about 30%, passing the limit was not always enough
FID counter = displaces DNA intercalator in HCV helicase counter-screen; DNA fluorescent intercalator displacement, fluorescence; inhibition, % at 7.9 µM; 290,000 compounds, 0.17% hits; in the data active = inhibition above about 37%;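 also: higher means more ethidium bromide displaced from hairpin DNA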
RAD54 branch = blocks human RAD54 Holliday junction branch migration; FAM/BHQ fluorescence; Q92698; inhibition, % at 10.4 µM; AID 602329; 360,000 compounds, 0.14% hits;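 active = mean normalized replicate activity at least 40 and at least half of replicates scoring 40 or more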;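 also: inhibitors cause a drop in the FAM fluorescence signal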
Target sequence (Q92698 whole entry, looked up): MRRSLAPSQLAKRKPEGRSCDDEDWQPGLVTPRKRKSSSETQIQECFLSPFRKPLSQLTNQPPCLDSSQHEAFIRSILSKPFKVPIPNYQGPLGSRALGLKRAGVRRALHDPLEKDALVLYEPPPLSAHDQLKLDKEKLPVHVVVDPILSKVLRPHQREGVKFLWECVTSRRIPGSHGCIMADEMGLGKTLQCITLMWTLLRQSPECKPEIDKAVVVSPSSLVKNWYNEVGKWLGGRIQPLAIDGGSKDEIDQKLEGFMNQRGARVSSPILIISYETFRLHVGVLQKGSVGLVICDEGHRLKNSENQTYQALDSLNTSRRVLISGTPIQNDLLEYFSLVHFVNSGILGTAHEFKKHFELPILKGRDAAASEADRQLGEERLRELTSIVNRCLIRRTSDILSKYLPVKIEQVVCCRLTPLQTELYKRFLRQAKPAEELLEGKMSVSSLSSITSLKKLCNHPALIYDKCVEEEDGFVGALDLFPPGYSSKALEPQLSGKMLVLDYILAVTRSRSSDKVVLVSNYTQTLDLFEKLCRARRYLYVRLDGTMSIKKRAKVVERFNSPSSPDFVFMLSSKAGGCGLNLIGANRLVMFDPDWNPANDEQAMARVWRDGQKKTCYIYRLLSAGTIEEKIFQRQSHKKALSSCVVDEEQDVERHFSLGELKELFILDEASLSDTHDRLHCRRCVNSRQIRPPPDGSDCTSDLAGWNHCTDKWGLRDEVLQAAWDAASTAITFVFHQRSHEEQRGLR
VIM-2 inh = blocks Pseudomonas aeruginosa VIM-2 metallo-beta-lactamase; purified VIM-2, nitrocefin hydrolysis, epi-absorbance fluorescence; inhibition, % at 5.6 µM; 290,000 compounds, 0.89% hits;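 active = inhibition above the mean of all tested compounds plus 3 SD, cutoff set per screening run, cut at about 7.5% in these data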;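 also: red hydrolysis product quenches plate fluorescence so inhibitors raise well fluorescence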
IMP-1 inh-1 = blocks Pseudomonas aeruginosa IMP-1 metallo-beta-lactamase. purified IMP-1, nitrocefin hydrolysis, epi-absorbance fluorescence. 290,000 compounds, 0.45% hits. inhibition, % at 5.6 µM;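 active = inhibition above the mean plus 3 SD of all compounds in the same screening run, cut at about 4.5% in these data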
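Material – recombinant IMP-1 enzyme, purified · Amount – IMP-1 0.2 nM before substrate addition · Medium – HEPES buffer pH 7.1 with ZnSO4 and Brij 35 · Timing – 25 °C, 15 min preincubation, 25 min reaction · Measured by – plate fluorescence quenching by hydrolysis product, ex 480/em 530 nm · Read-out – percent enzyme inhibition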
IMP-1 inh-2 = IMP-1 inhibition, counter-screen for VIM-2 inhibitors | purified IMP-1, nitrocefin hydrolysis, epi-absorbance fluorescence | inhibition, % at 5.6 µM | shares compounds with VIM-2 inh | 1,300 tested, under 10 active; call rule not given here
VIM-2 FRET inh = counter-screen for VIM-2 inhibitors: epi-absorbance artifacts via FRET; AID 1857; inhibition, % at 5.6 µM; shares compounds with VIM-2 inh; 1,300 compounds, 23% hits; purified VIM-2, CCF2 FRET substrate hydrolysis;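 active = inhibition above the mean of all tested compounds plus 3 SD, cut at about 19% in these data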
TEM-1 counter = blocks E. coli TEM-1 beta-lactamase in VIM-2 selectivity screen. Purified TEM-1, nitrocefin hydrolysis, epi-absorbance fluorescence. 1,300 compounds, 3% hits. inhibition, % at 5.6 µM. shares compounds with VIM-2 inh;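 active = inhibition above that campaign's mean inhibition plus 3 SD, cut at about 0.46% in these data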
VIM-2 confirm 2 = confirmation of P. aeruginosa VIM-2 metallo-beta-lactamase inhibitors. shares compounds with VIM-2 inh. 1,300 compounds, 96% hits. inhibition, % at 5.6 µM. purified VIM-2, nitrocefin hydrolysis, epi-absorbance;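 active = inhibition of the VIM-2 beta-lactamase enzyme above about 11% from the earlier first-round screen, limit read from the data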
Large screens that a line does not name were inactive (follow-up assays come after a bar, where shown). Shown are actives, neighbours in structure and some others; about 1% of the full set was active somewhere.

Cc1ccc2nc3c(c(Nc4ccccc4)c2c1)CCC3	none (no result: RAD54 branch)
C[C@@H]1CN([C@H](C)CO)C(=O)c2cc(C#CCN(C)C)cnc2O[C@H]1CN(C)Cc1ccc2c(c1)OCO2	none (no result: PvdQ inh, FID counter, VIM-2 inh, IMP-1 inh-1)
O=C(NCCN1CCOCC1)c1ccc(/C=C2\Sc3ccccc3N(Cc3ccccc3F)C2=O)cc1	none
Cc1noc(C)c1NC(=O)Nc1ccc2c(c1)C(=O)N([C@@H](C)CO)C[C@@H](C)[C@@H](CN(C)C)OCCCC[C@H](C)O2	none (no result: PvdQ inh, FID counter, VIM-2 inh, IMP-1 inh-1)
CNc1cc(C)nc(-n2nc(C)cc2C)n1	none
CC(O)CNc1ccc(-c2n[nH]c(=O)c3ccccc23)cc1[N+](=O)[O-] (stereo not given)	VIM-2 inh 20 | IMP-1 inh-2 inactive | VIM-2 FRET inh inactive | TEM-1 counter inactive | VIM-2 confirm 2 34
O=C1CC(c2ccccc2)Oc2ccccc21 (stereo not given)	none (no result: FID counter, VIM-2 inh, IMP-1 inh-1)
COc1ccccc1C(=O)COC(=O)/C=C/c1ccccc1	VIM-2 inh 13 | IMP-1 inh-2 inactive | VIM-2 FRET inh 29 | TEM-1 counter inactive | VIM-2 confirm 2 18
C[N+]1(CC(=O)NNc2c3ccccc3nc3ccccc23)CCOCC1	FID counter 43, VIM-2 inh 21 (no result: PvdQ inh, RAD54 branch) | IMP-1 inh-2 inactive | VIM-2 FRET inh inactive | TEM-1 counter inactive | VIM-2 confirm 2 33
COc1ccc(-c2cc(=O)oc3c(O)c(O)ccc23)cc1	VIM-2 inh 13 | IMP-1 inh-2 inactive | VIM-2 FRET inh inactive | TEM-1 counter inactive | VIM-2 confirm 2 18
O=C(c1ccc(Br)o1)N1CCN(c2ccc3nnc(-c4ccccc4)n3n2)CC1	VIM-2 inh 16 | IMP-1 inh-2 inactive | VIM-2 FRET inh inactive | TEM-1 counter inactive | VIM-2 confirm 2 24
CCCN(C)C[C@@H]1OCc2cn(nn2)CCCC(=O)N([C@H](C)CO)C[C@@H]1C	none (no result: PvdQ inh, FID counter, VIM-2 inh, IMP-1 inh-1)
C[C@H]1CN([C@@H](C)CO)C(=O)c2cccc(NC(=O)Nc3cccc4ccccc34)c2O[C@H]1CN(C)S(=O)(=O)c1cn(C)cn1	none (no result: PvdQ inh, FID counter, VIM-2 inh, IMP-1 inh-1)
Cc1cc(C)cc(Nc2c3c(nc4ncnn24)CCC3)c1	VIM-2 inh 32 (no result: RAD54 branch) | IMP-1 inh-2 inactive | VIM-2 FRET inh inactive | TEM-1 counter inactive | VIM-2 confirm 2 48
Cc1cccc(Nc2c3c(nc4ncnn24)CCC3)c1	VIM-2 inh 13 (no result: RAD54 branch) | IMP-1 inh-2 inactive | VIM-2 FRET inh inactive | TEM-1 counter inactive | VIM-2 confirm 2 29
CCOC(=O)CSc1ncnc2c1sc1nc(N3CCOCC3)c3c(c12)CCCC3	none
CCOc1ccc(Nc2cc(C)nc(-n3nc(C)cc3C)n2)cc1	VIM-2 inh 17 | IMP-1 inh-2 inactive | VIM-2 FRET inh inactive | TEM-1 counter inactive | VIM-2 confirm 2 43
C[C@H]1CN([C@@H](C)CO)C(=O)c2cc(NC(=O)Cc3cn(C)c4ccccc34)ccc2O[C@H]1CN(C)S(=O)(=O)c1cn(C)cn1	none (no result: PvdQ inh, FID counter, VIM-2 inh, IMP-1 inh-1)
COc1cc(CNCc2ccccn2)ccc1OCc1cccc(Cl)c1	VIM-2 inh 12 | IMP-1 inh-2 inactive | VIM-2 FRET inh inactive | TEM-1 counter inactive | VIM-2 confirm 2 29
COc1cccc(S(=O)(=O)N(C)C[C@@H]2Oc3ncc(C#CC(C)C)cc3C(=O)N([C@H](C)CO)C[C@@H]2C)c1	none (no result: PvdQ inh, FID counter, VIM-2 inh, IMP-1 inh-1)
O=c1[nH]cnc2c1sc1nc(-c3ccccc3)c3c(c12)CCCC3	none (no result: RAD54 branch)
CCN1/C(=C/C=C/c2sc3ccccc3[n+]2CC)Sc2ccccc21	RAD54 branch inconclusive (no result: FID counter, VIM-2 inh, IMP-1 inh-1)
C#CCOCCOCCOCCNc1nc(N2CCN(C(=O)[C@H]([C@@H](C)CC)n3cc([C@@H](N)Cc4ccc(O)cc4)nn3)CC2)nc(N2CCN(C(=O)[C@H](Cc3cc4ccccc4[nH]3)n3cc([C@@H](N)C(C)CC)nn3)CC2)n1 (stereo not given in full)	none (no result: PvdQ inh, RAD54 branch)
CCCN1C[C@@H](C)[C@H](OC)CN(C)C(=O)c2ccc(NC(=O)C3CC3)cc2OC[C@@H]1C	none (no result: PvdQ inh, FID counter, VIM-2 inh, IMP-1 inh-1)
CN(C)CCCNc1ccc(-c2n[nH]c(=O)c3ccccc23)cc1[N+](=O)[O-]	VIM-2 inh 59 | IMP-1 inh-2 inactive | VIM-2 FRET inh inactive | TEM-1 counter inactive | VIM-2 confirm 2 68
Cc1nc2ncccn2c1-c1csc(Nc2ccc(O)cc2)n1	VIM-2 inh 17 (no result: RAD54 branch) | IMP-1 inh-2 inactive | VIM-2 FRET inh inactive | TEM-1 counter inactive | VIM-2 confirm 2 28
O=C(Nc1ccccc1C(F)(F)F)N1CCN(c2ccc3nnc(-c4ccc(F)cc4)n3n2)CC1	VIM-2 inh 12 | IMP-1 inh-2 inactive | VIM-2 FRET inh inactive | TEM-1 counter inactive | VIM-2 confirm 2 inactive
CC(C)(C)Nc1c2ccccc2nc2ccccc12	none
COc1ccc(C)cc1Nc1c2c(nc3ccccc13)CCC2	VIM-2 inh 19 (no result: RAD54 branch) | IMP-1 inh-2 inactive | VIM-2 FRET inh inactive | TEM-1 counter inactive | VIM-2 confirm 2 28
COc1ccc(Nc2c3c(nc4ccccc24)CCCC3)cc1OC	VIM-2 inh 16 (no result: RAD54 branch) | IMP-1 inh-2 inactive | VIM-2 FRET inh inactive | TEM-1 counter inactive | VIM-2 confirm 2 30
COc1ccc(OC)c(/C=N/NC(=O)CC2C(=O)NN=C2C)c1 (stereo not given)	VIM-2 inh 29 | IMP-1 inh-2 inactive | VIM-2 FRET inh 63 | TEM-1 counter inactive | VIM-2 confirm 2 46
Cc1noc(C)c1S(=O)(=O)Nc1ccc2c(c1)C(=O)N([C@@H](C)CO)C[C@H](C)[C@H](CN(C)S(=O)(=O)c1cccs1)OCCCC[C@H](C)O2	none (no result: PvdQ inh, FID counter, VIM-2 inh, IMP-1 inh-1)
Cc1cc(C)c2c(n1)nn1c(NCCCN(C)C)cc(C)nc21	VIM-2 inh 19 | IMP-1 inh-2 inactive | VIM-2 FRET inh inactive | TEM-1 counter inactive | VIM-2 confirm 2 31
O=C(CNCc1ccccn1)N1CCc2ccccc2C1	VIM-2 inh 30 | IMP-1 inh-2 inactive | VIM-2 FRET inh inactive | TEM-1 counter inactive | VIM-2 confirm 2 50
